≈ marks a conversion by molar mass, not a printed value. Calls of active or inactive are those of the source.
Assays:
[1] = Free fraction in human plasma incubated for 5 hrs by equilibrium dialysis based LC-MS/MS analysis; format: ADME, cell-free
How it was run: (§1)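 Equilibrium dialysis across a 12–14 kDa cutoff membrane in a Teflon 96-well device. Pooled frozen plasma is adjusted to pH 7.4 and spiked at 1000 nM initial total, against Soerensen buffer pH 7.4. Incubation is 5 h at 37 °C, 5% CO2, with diazepam control in each well. %fu = 100 × buffer/matrix concentration after dialysis; recovery accepted at 80–120%.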

CYP2D6 = CYP2D6 (Homo sapiens, UniProt P10635); assay: Inhibition of CYP2D6 (unknown origin) at 10 uM relative to control; format: ADME
CYP2D6, sequence (P10635 whole entry): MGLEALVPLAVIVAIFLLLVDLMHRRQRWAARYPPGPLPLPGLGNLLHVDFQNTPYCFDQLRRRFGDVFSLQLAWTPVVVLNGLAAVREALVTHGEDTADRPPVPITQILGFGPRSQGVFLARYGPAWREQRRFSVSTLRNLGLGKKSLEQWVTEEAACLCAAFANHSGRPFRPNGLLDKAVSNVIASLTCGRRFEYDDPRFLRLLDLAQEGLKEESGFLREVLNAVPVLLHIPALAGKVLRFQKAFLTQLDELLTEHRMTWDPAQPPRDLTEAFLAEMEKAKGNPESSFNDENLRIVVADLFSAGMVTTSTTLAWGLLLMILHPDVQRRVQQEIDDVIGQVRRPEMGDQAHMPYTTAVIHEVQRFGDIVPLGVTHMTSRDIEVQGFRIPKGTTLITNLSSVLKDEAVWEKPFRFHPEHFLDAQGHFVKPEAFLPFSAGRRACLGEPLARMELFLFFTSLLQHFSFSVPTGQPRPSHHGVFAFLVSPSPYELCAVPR

[2] = Aqueous solubility of compound in phosphate buffer at pH 6.5 by HPLC or MS/MS analysis; format: physicochemical; settings: buffer
How it was run: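 Lyophilization solubility assay (LYSA) starting from a 10 mM DMSO stock. DMSO was removed by centrifugal vacuum evaporation, then 0.05 M phosphate buffer pH 6.5 was added and samples sonicated. Filtrates were analysed by MS/MS and/or HPLC against a 4- to 7-point calibration curve.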

Monoglyceride lipase [3] = target: T1, Monoglyceride lipase (Rattus norvegicus, UniProt Q8R431); assay: Inhibition of rat MAGL using native substrate by Rapidfire MS assay
T1 sequence (Q8R431 whole entry): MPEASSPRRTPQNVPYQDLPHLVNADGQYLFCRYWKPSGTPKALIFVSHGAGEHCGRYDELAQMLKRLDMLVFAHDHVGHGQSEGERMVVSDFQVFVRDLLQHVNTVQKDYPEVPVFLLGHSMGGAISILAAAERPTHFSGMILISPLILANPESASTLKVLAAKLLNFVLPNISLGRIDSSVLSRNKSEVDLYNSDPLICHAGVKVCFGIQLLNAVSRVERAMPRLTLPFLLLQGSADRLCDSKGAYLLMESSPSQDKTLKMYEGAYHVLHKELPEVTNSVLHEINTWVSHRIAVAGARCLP

Monoglyceride lipase [4] = target: T2, Monoglyceride lipase (Homo sapiens, UniProt Q99685); assay: Inhibition of human MAGL using native substrate by Rapidfire MS assay
T2 sequence (Q99685 whole entry): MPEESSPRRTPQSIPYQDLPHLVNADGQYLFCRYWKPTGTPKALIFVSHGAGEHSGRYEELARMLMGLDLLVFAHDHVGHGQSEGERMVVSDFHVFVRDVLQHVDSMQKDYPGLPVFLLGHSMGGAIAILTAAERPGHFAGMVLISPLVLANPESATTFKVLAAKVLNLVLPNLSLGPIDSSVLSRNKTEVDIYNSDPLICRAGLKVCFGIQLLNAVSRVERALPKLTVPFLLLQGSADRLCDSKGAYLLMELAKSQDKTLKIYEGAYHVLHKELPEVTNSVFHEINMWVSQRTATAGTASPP

[5] = Drug concentration in mouse CSF at 30 mg/kg, ip measured after 24 hrs; format: ADME, organism-based, Cerebrospinal fluid; settings: read-out: Ct
[6] = Drug concentration in mouse CSF at 3 mg/kg, ip measured after 4 hrs; format: ADME, organism-based, Cerebrospinal fluid; settings: read-out: Ct
[7] = Half-life in Wistar rat at 1 mg/kg, iv measured upto 24 hrs by LC-MS/MS analysis; format: ADME, organism-based; settings: in vivo
How it was run: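 Male Wistar rats, single dose. i.v. in NMP/0.9% NaCl 30:70; p.o. and i.p. in NMP/HPMC/diisooctyl sulfosuccinate 10:90; 3 per i.v./p.o. group, 6 i.p. K2EDTA plasma sampled 0.083–7 h, plus 24 h for i.v./p.o.; brain and CSF at 1, 2, 7 h (i.p. only). LC-MS/MS, noncompartmental analysis.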

[8] = Plasma protein binding in human assessed as fraction unbound by equilibrium dialysis based LC-MS/MS method; format: ADME, cell-free; how it was run: as §1
[9] = target: Voltage-gated inwardly rectifying potassium channel KCNH2 (Homo sapiens, UniProt Q12809); assay: Inhibition of human ERG expressed in CHO cells by automated patch clamp method; format: toxicity, cell-based
Voltage-gated inwardly rectifying potassium channel KCNH2, sequence (Q12809 whole entry): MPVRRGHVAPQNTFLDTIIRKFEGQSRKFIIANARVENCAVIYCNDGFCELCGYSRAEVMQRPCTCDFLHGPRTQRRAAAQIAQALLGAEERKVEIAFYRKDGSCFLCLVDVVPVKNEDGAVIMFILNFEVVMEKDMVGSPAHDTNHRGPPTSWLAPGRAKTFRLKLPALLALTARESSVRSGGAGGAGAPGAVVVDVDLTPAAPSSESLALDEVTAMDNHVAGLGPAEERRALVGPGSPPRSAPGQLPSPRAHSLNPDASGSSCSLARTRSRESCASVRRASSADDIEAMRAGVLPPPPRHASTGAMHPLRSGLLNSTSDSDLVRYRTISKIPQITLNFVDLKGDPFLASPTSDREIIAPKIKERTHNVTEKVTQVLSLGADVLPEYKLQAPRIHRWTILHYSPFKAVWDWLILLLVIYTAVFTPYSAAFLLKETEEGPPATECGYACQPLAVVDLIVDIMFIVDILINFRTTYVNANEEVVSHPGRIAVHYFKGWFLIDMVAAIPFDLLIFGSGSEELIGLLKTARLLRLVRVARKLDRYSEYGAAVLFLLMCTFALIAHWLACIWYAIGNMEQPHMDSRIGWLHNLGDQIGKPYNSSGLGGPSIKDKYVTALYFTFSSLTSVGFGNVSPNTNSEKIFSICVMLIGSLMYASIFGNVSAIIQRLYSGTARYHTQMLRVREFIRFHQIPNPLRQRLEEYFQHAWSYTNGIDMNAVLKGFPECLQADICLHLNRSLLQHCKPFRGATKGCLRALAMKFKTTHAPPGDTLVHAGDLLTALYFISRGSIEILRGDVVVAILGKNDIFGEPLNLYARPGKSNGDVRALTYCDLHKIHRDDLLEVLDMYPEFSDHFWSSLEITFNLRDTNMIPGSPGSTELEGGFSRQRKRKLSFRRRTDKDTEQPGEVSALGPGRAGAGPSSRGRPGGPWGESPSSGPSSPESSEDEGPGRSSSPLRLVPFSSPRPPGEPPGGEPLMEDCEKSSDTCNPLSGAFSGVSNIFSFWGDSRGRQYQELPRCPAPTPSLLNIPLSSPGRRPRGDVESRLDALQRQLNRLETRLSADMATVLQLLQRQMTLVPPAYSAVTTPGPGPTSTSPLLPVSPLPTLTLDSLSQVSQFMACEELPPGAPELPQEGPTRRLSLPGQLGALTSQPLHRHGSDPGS

[10] = Average drug concentration in mouse plasma at 30 mg/kg, ip measured after 16 hrs; format: ADME, organism-based; settings: in vivo
How it was run: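 In a time course, mice were injected i.p. with 30 mg/kg in NaCl/DMSO/Tween 80 (80/10/10). Average plasma levels were determined at the stated time points over 24 h.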

Mus musculus [11] = assay: Antiinflammatory activity in LPS-induced CD-1 mouse neuroinflammation model assessed as decrease in brain IL-1beta mRNA expression at 30 mg/kg, ip measured after 6 hrs by qRT-PCR analysis; format: functional, organism-based
How it was run: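 CD-1 mice received NaCl + vehicle, LPS (5 mg/kg) + vehicle, or LPS + inhibitor at 30 mg/kg i.p. The vehicle was NaCl/DMSO/Tween 80, 80/10/10. Mice were killed 6 h after compound dosing. LCN2 and IL1b mRNA in cortical brain lysates were quantified by droplet digital qRT-PCR.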

Mus musculus [12] = assay: Upregulation of brain 2-AG level in ip dosed mouse measured after 4 hrs; format: functional, organism-based; settings: dose 3-30 mg/kg
How it was run: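 Mice dosed i.p. in NaCl/DMSO/TW80 (80/10/10): 3, 10 or 30 mg/kg with sacrifice at 4 h, or 30 mg/kg over a 24 h time course. Brain extract 2-AG and AA were measured by LC/MS.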

Mus musculus [13] = organism: Mus musculus; assay: Inhibition of DAGL in mouse brain lysates at 10 uM by ABPP assay; format: subcellular
How it was run: (§2)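 Gel-based activity-based protein profiling of hydrolases, with the inhibitor at 10 µM.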

[14] = target: T3, Lysophosphatidylserine lipase ABHD12 (Mus musculus) (UniProt Q99LR1); assay: Inhibition of ABHD12 in mouse brain lysates at 10 uM by ABPP assay; format: subcellular; how it was run: as §2
T3 sequence (whole entry): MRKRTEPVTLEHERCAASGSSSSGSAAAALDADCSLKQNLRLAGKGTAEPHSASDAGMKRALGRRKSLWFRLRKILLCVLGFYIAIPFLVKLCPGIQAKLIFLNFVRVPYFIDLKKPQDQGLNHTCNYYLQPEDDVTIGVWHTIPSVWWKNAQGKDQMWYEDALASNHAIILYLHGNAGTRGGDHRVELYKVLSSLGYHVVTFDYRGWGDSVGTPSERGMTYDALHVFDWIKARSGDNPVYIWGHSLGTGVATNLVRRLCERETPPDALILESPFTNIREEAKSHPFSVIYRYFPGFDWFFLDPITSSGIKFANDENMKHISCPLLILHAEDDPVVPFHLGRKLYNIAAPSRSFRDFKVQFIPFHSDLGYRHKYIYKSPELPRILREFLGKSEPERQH

[15] = target: T4, Monoglyceride lipase (Homo sapiens) (UniProt Q99685); assay: Binding affinity to human MAGL assessed as association rate constant by SPR analysis
T4 sequence (whole entry): T2 sequence (Q99685 whole entry)
How it was run: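 Human or rat MAGL was immobilized by amine coupling without ethanolamine quenching. Runs were done at 18 °C in 10 mM HEPES, 150 mM NaCl, 0.05% P20, 50 µM EDTA, pH 7.4, with 1% DMSO. Single-cycle kinetics used five concentrations, top 1 µM in 2-fold steps, at 30 µL/min, giving kon, koff and Kd.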

SMILES | fraction unbound at 5 h [1] | inhibition at 10 µM (CYP2D6) | solubility [2] | IC50 (Monoglyceride lipase [3]) | IC50 (Monoglyceride lipase [4]; read-out: IC50) | IC50 (Monoglyceride lipase [4]; read-out: pIC50 (converted)) | concentration at 24 h [5] | concentration at 4 h [6] | half-life [7] | fraction unbound [8] | IC50 [9] | Cave [10] | Activity (Mus musculus [11]) | Activity (Mus musculus [12]) | inhibition (Mus musculus [13]) | inhibition [14] | K [15]
O=C1CO[C@H]2CCN(C(=O)N3CCC(Cc4ccc(C(F)(F)F)cc4)CC3)C[C@H]2N1 [listing 1 of 2 here] | 0.043 | -12% | 231 µg/mL (≈ 543 µM) | 71 nM | 32 nM | 28.2 nM | 2 nM | 31.2 nM | 5.1 h | 0.043 | 7700 nM | 2955 nM |  |  |  |  | 
O=C1CO[C@H]2CCN(C(=O)N3CCC(Cc4ccc(C(F)(F)F)cc4)CC3)C[C@H]2N1 [listing 2 of 2 here] |  |  |  |  |  |  |  |  |  |  |  |  | Active | Dose-Dependent Effect | inactive | inactive | 2.5 10^5/M/s

From ChEMBL document CHEMBL6127097, “Structure-Guided Discovery of cis-Hexahydro-pyrido-oxazinones as Reversible, Drug-like Monoacylglycerol Lipase Inhibitors” (J Med Chem, 2024)
